Experimental findings from ChEMBL document CHEMBL1135749, “Stereoselective synthesis and antiviral activity of D-2',3'-didehydro-2',3'-dideoxy-2'-fluoro-4'-thionucleosides” (J Med Chem, 2002) are described below.

The structures appear in SMILES notation.

The first series relates to CCRF-CEM. Kind of series: Cytotoxicity against CEM cells. In kind it is cell-based. The conditions noted are these: Homo sapiens. An outline of the steps: (§1)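 Uninfected log-phase cells seeded on 10-fold serial drug dilutions: Vero at 5 × 10³, CEM at 2.5 × 10³, and PHA-stimulated PBM at 5 × 10⁴ cells/well. Incubated at 37 °C in 5% CO₂ for 3 days (Vero), 4 days (CEM) or 5 days (PBM). MTT added overnight, then solubilized and read at 570 nm. IC50 by the median effect method.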
`O=c1nc(O)ccn1[C@@H]1S[C@H](CO)C=C1F`: the IC50 is over 100 µM.
For `Nc1nc2c(ncn2[C@@H]2S[C@H](CO)C=C2F)c(=O)[nH]1`, the IC50 was over 100 µM.
As for `Nc1ccn([C@@H]2S[C@H](CO)C=C2F)c(=O)n1`, the IC50 was over 100 µM.
Same read-out and setting: the value for `Nc1nc(F)nc2c1ncn2[C@@H]1S[C@H](CO)C=C1F` was 1.1 µM.
Regarding `Cc1cn([C@@H]2S[C@H](CO)C=C2F)c(=O)nc1O`, the IC50 is over 100 µM.
Compound `Nc1nc(=O)n([C@@H]2S[C@H](CO)C=C2F)cc1F` gave a 50% inhibitory concentration (IC50) of over 100 µM.
`O=c1[nH]cnc2c1ncn2[C@@H]1S[C@H](CO)C=C1F` came in with an IC50 of over 100 µM.
`Nc1ncnc2c1ncn2[C@@H]1S[C@H](CO)C=C1F` gave a 50% inhibitory concentration (IC50) of over 100 µM.

System in another series: not listed separately
Kind of series: Antiviral activity against (HIV-1M184V) mutant strain in human PBM cells. In kind it is functional. To be noted: PBMC. In short, it runs like this:
(§2)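 Molecular infectious clones HIV-1 xxBru and HIV-1 M184Vpitt used in PHA-stimulated human PBM cells. Bulk 1 h infection at 100 TCID50/1 × 10⁷ cells (flask) or 200 TCID50/6 × 10⁵ cells/well. Cells then exposed to 10-fold serial compound dilutions for 5 days at 37 °C. Read-out was pelleted-virus RT activity with ³H-TTP. EC50 by the median effect method.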
For the compound `Nc1ccn([C@@H]2S[C@H](CO)C=C2F)c(=O)n1`, the EC90 came to 125 µM.
`Nc1ccn([C@@H]2CS[C@H](CO)O2)c(=O)n1` [LAMIVUDINE] had an EC90 of 535 µM.
On the same count and under the same terms, the value for `Cc1cn([C@H]2C[C@H](N=[N+]=[N-])[C@@H](CO)O2)c(=O)[nH]c1=O` [ZIDOVUDINE] was 0.003 µM.

System in another series: not listed separately
Kind of series: In vitro cytotoxicity against human peripheral blood mononuclear (PBM) cells. It is filed as cell-based.
Settings: not given
In short, it runs like this:
as §1
`O=c1nc(O)ccn1[C@@H]1S[C@H](CO)C=C1F`: the IC50 is over 100 µM.
The same measure, in the same setting: as for `Nc1nc2c(ncn2[C@@H]2S[C@H](CO)C=C2F)c(=O)[nH]1`, the figure is over 100 µM.
Take `Nc1ccn([C@@H]2S[C@H](CO)C=C2F)c(=O)n1`: the IC50 was over 100 µM.
`Nc1nc(F)nc2c1ncn2[C@@H]1S[C@H](CO)C=C1F` showed a half-maximal inhibitory concentration (IC50) of 1.5 µM.
As to `Cc1cn([C@@H]2S[C@H](CO)C=C2F)c(=O)nc1O`, the IC50 was over 100 µM.
In the case of `Nc1nc(=O)n([C@@H]2S[C@H](CO)C=C2F)cc1F`, the IC50 was over 100 µM.
`O=c1[nH]cnc2c1ncn2[C@@H]1S[C@H](CO)C=C1F`: the IC50 was over 100 µM.
Consider `Nc1ncnc2c1ncn2[C@@H]1S[C@H](CO)C=C1F`, for which the IC50 was over 100 µM.
`Cc1cn([C@H]2C[C@H](N=[N+]=[N-])[C@@H](CO)O2)c(=O)[nH]c1=O` [ZIDOVUDINE] returned an IC50 of over 100 µM.

A further series concerns Vero. Nature of the series: Cytotoxicity against Vero cells. The conditions noted are these: Chlorocebus sabaeus. In kind it is cell-based. In short, it runs like this: as §1
On to `O=c1nc(O)ccn1[C@@H]1S[C@H](CO)C=C1F`, for which the IC50 was over 100 µM.
On to `Nc1nc2c(ncn2[C@@H]2S[C@H](CO)C=C2F)c(=O)[nH]1`, for which the IC50 was over 100 µM.
In the case of `Nc1ccn([C@@H]2S[C@H](CO)C=C2F)c(=O)n1`, the IC50 was over 100 µM.
In turn, `Nc1nc(F)nc2c1ncn2[C@@H]1S[C@H](CO)C=C1F` came in with an IC50 of 7.6 µM.
`Cc1cn([C@@H]2S[C@H](CO)C=C2F)c(=O)nc1O` showed an IC50 of 53 µM.
Compound `Nc1nc(=O)n([C@@H]2S[C@H](CO)C=C2F)cc1F` had an IC50 of over 100 µM.
Same read-out and setting: the value for `O=c1[nH]cnc2c1ncn2[C@@H]1S[C@H](CO)C=C1F` was over 100 µM; that for `Nc1ncnc2c1ncn2[C@@H]1S[C@H](CO)C=C1F` was over 100 µM.

The target in another series is Adenosine deaminase (Bos taurus) (UniProt P56658). Nature of the series: Half life value of the compound.
Settings: not given
Compound `Nc1ncnc2c1ncn2[C@@H]1O[C@H](CO)C=C1F` displayed a half-life of 42 min.
Still for that read-out and setting: the value for `Nc1ncnc2c1ncn2[C@@H]1S[C@H](CO)C=C1F` was 33 min; that for `Nc1ncnc2c1ncn2[C@@H]1O[C@H](CO)[C@@H](O)[C@H]1O` [ADENOSINE] was 0.5 min.

System in the next series: not listed separately
Nature of the series: Antiviral activity against HIV-1xxBRU […] strain in human PBM cells. It is filed as functional. The conditions noted are these: PBMC. An outline of the steps:
as §2
In the case of `Nc1ccn([C@@H]2S[C@H](CO)C=C2F)c(=O)n1`, the EC90 amounted to 5 µM.
On the same count and under the same terms, as for `Nc1ccn([C@@H]2CS[C@H](CO)O2)c(=O)n1` [LAMIVUDINE], the figure is 0.08 µM; as for `Cc1cn([C@H]2C[C@H](N=[N+]=[N-])[C@@H](CO)O2)c(=O)[nH]c1=O` [ZIDOVUDINE], 0.01 µM.

System in a further series: not listed separately
Nature of the series: Anti-viral activity against HIV-1 in human PBM cells. In kind it is functional, cell-based. To be noted: PBMC. In short, it runs like this:
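PHA-stimulated (2-3 days) human PBM cells from healthy seronegative donors, infected in bulk for 1 h with HIV-1 LAI (100 TCID50/1 × 10⁷ cells flask or 200 TCID50/6 × 10⁵ cells/well). Cells then placed on 10-fold serial compound dilutions in RPMI-1640 with IL-2, 5 days at 37 °C. Supernatant RT activity measured by ³H-TTP incorporation on poly(rA)·oligo(dT). EC50 obtained by the median effect method.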
In turn, `O=c1nc(O)ccn1[C@@H]1S[C@H](CO)C=C1F` showed an EC50 of over 100 µM.
`Nc1nc2c(ncn2[C@@H]2S[C@H](CO)C=C2F)c(=O)[nH]1` displayed an EC50 of 80.5 µM.
As to `Nc1ccn([C@@H]2S[C@H](CO)C=C2F)c(=O)n1`, a half-maximal effect (EC50) was put at 1.3 µM.
As to `Nc1nc(F)nc2c1ncn2[C@@H]1S[C@H](CO)C=C1F`, the EC50 was found to be 1.2 µM.
With `Cc1cn([C@@H]2S[C@H](CO)C=C2F)c(=O)nc1O`, a half-maximal response (EC50) required 92.3 µM.
In turn, `Nc1nc(=O)n([C@@H]2S[C@H](CO)C=C2F)cc1F` returned an EC50 of 11.6 µM.
`O=c1[nH]cnc2c1ncn2[C@@H]1S[C@H](CO)C=C1F` showed an EC50 of 43.6 µM.
On the same count and under the same terms, as for `Nc1ncnc2c1ncn2[C@@H]1S[C@H](CO)C=C1F`, the figure is 8.1 µM; as for `Cc1cn([C@H]2C[C@H](N=[N+]=[N-])[C@@H](CO)O2)c(=O)[nH]c1=O` [ZIDOVUDINE], 0.004 µM.

By IC50 is commonly meant the midpoint of a concentration-inhibition curve. Read a high IC50 as lower potency. What is called EC90 is the concentration at which the effect reaches the 90% level. A high value points to weaker potency. As a reminder, the half-life is how long it takes for the measured level to halve. For orientation: EC50 means the concentration that produces a half-maximal response. A high value points to a need for much substance.
